{"data": "Experimental data collected from several papers", "target": "Phosphatidylinositol 4-phosphate 3-kinase C2 domain-containing subunit beta (PIK3C2B, Homo sapiens, UniProt O00750)"}
{"Compound": "C[C@@H](c1cccc(C#N)c1)n1cc(Cl)cc(C(N)=O)c1=N", "read-out": "cell-free assay", "method": "competition with immobilised ligand", "tested at": "1 µM", "remaining binding": "96%"}
{"Compound": "Cc1nc(NC(=O)N2CCC[C@H]2C(N)=O)sc1-c1ccnc(C(C)(C)C(F)(F)F)c1", "read-out": "binding", "method": "competition with immobilised ligand", "tested at": "10 µM", "remaining binding": "4%"}
{"Compound": "Nc1ncc2c(n1)-c1c([nH]c3ccc(C#CC4CC4)cc13)CCCC2", "read-out": "binding", "method": "competition with immobilised ligand", "tested at": "1 µM", "remaining binding": "89%"}
{"Compound": "N#Cc1ccccc1CSc1nnc2c(n1)[nH]c1ccccc12", "read-out": "binding", "method": "competition with immobilised ligand", "tested at": "10 µM", "remaining binding": "95%"}
{"Compound": "Cc1cnn2ncc(-c3ccnc(N(C)C)n3)c2c1", "read-out": "binding", "tested at": "1 µM", "remaining binding": "100%"}
{"Compound": "C[C@H](c1ccnc(Nc2nc3ccc(-c4cc(N(C)C)ncn4)cc3[nH]2)c1)N1CCN(C(=O)CC(F)(F)F)CC1", "read-out": "cell-free assay", "method": "competition with immobilised ligand", "tested at": "0.1 µM", "remaining binding": "97%"}
{"Compound": "COc1cnc(Nc2cccc(S(N)(=O)=O)c2)nc1N1CCN(c2ccccc2)CC1", "read-out": "binding", "method": "competition with immobilised ligand", "tested at": "1 µM", "remaining binding": "100%"}
{"Compound": "C[C@@H](c1ccc(-n2cnc3c(N)ncnc32)cc1)N1CCc2nn(C)c(Cc3ccccc3)c2C1=O", "read-out": "binding", "method": "competition with immobilised ligand", "tested at": "0.1 µM", "remaining binding": "87%"}
{"Compound": "O=C(NCC1CCOCC1)c1n[nH]cc1NC(=O)c1c(F)cccc1F", "read-out": "binding", "method": "competition with immobilised ligand", "tested at": "1 µM", "remaining binding": "100%"}
{"Compound": "N[C@@H]1CCN(c2nccc(-c3cnn4ncccc34)n2)C1", "read-out": "binding", "tested at": "1 µM", "remaining binding": "100%"}
{"Compound": "O=C(Nc1cccnn1)N1CCC(=Cc2cccc(Oc3ccc(C(F)(F)F)cn3)c2)CC1", "read-out": "cell-free assay", "method": "competition with immobilised ligand", "tested at": "1 µM", "remaining binding": "91%"}
{"Compound": "CN(CCCC(F)(F)F)c1nccc(-c2cnn3ncccc23)n1", "read-out": "binding", "tested at": "1 µM", "remaining binding": "100%"}
{"Compound": "O=C(NCCCN1CCOCC1)c1ccc(Nc2nccc(-c3cc4ccccc4s3)n2)cc1", "read-out": "binding", "method": "competition with immobilised ligand", "tested at": "1 µM", "remaining binding": "92%"}
{"Compound": "CCS(=O)(=O)c1cc2cc(C[C@@](O)(CC(C)(C)c3ccc(F)cc3C(N)=O)C(F)(F)F)[nH]c2cn1", "read-out": "cell-free assay", "method": "competition with immobilised ligand", "tested at": "1 µM", "remaining binding": "86%"}
{"Compound": "O=C(NCCCN1CCOCC1)c1ccc(Nc2ncc(Cl)c(-c3ccc(Cl)s3)n2)cc1", "read-out": "binding", "method": "competition with immobilised ligand", "tested at": "1 µM", "remaining binding": "100%"}
{"Compound": "Cc1nccc(COC(=O)N2C[C@@H]3[C@@H](CNC(=O)c4ccc5[nH]nnc5c4)[C@@H]3C2)n1", "read-out": "cell-free assay", "method": "competition with immobilised ligand", "tested at": "1 µM", "remaining binding": "97%"}
{"Compound": "CC1CCCN1c1nccc(-c2cnn3ncccc23)n1 (stereo not drawn)", "read-out": "binding", "tested at": "1 µM", "remaining binding": "100%"}
{"Compound": "O=C(c1ccc(Nc2ncc(Cl)c(-c3ccc(Cl)s3)n2)cc1)N1CCC(N2CCCC2)CC1", "read-out": "binding", "method": "competition with immobilised ligand", "tested at": "1 µM", "remaining binding": "98%"}
{"Compound": "C[C@H]1CCN(c2nccc(-c3cnn4ncccc34)n2)C1", "read-out": "binding", "tested at": "1 µM", "remaining binding": "91%"}
{"Compound": "O=S(=O)(NC1CCC(c2cc(F)ccc2F)(S(=O)(=O)c2ccc(Cl)cc2)CC1)C(F)(F)F (stereo not drawn)", "read-out": "cell-free assay", "method": "competition with immobilised ligand", "tested at": "1 µM", "remaining binding": "100%"}
{"Compound": "F[C@@H]1CCN(c2nccc(-c3cnn4ncccc34)n2)C1", "read-out": "binding", "tested at": "1 µM", "remaining binding": "85%"}
{"Compound": "COc1cnc(Nc2cccc(S(N)(=O)=O)c2)nc1N1CCN(c2ccccc2)C(=O)C1", "read-out": "binding", "method": "competition with immobilised ligand", "tested at": "1 µM", "remaining binding": "97%"}
{"Compound": "COc1ccnn2ncc(-c3ccnc(N(C)C)n3)c12", "read-out": "binding", "tested at": "1 µM", "remaining binding": "100%"}
{"Compound": "COc1ccc2c(O[C@@H]3C[C@H]4C(=O)N[C@]5(C(=O)O)CC5/C=C\\CCCCC[C@H](NC(=O)OC5CCCC5)C(=O)N4C3)cc(-c3csc(NC(=O)C(C)C)n3)nc2c1C (stereo partly drawn)", "read-out": "cell-free assay", "method": "competition with immobilised ligand", "tested at": "1 µM", "remaining binding": "82%"}
